Assay results gathered from unrelated publications.
Each line is one published result; the experiments were not run side by side.
Target: Dual specificity tyrosine-phosphorylation-regulated kinase 1A (DYRK1A, Homo sapiens, UniProt Q13627)
Read-out: enzyme activity
Mode: inhibitor

Cc1cnc(NC2CCOCC2)nc1-n1cnc(C(=O)NC(CN)c2cc(F)cc(Cl)c2)c1 (stereo not drawn)  remaining activity (radiometric; 1 µM): 84%
O=C(O)c1ccc2c3c1cccc3c(=O)n1c3ccccc3nc21  remaining activity (0.5 µM): 55.5%
FC(F)c1nc2ccccc2n1-c1nc(N2CCOCC2)nc(N2CCOCC2)n1  remaining activity (10 µM): 78%
COc1cc(Cl)c(C(=O)N[C@@H](CN[C@H]2CC[C@@H](N)CC2)Cc2ccc(C#N)cc2)cc1-c1ccc(CN[C@H](C)c2ccc(C)cc2)o1  remaining activity (1 µM): 120%
O=c1c2ccccc2[nH]c(=S)n1CCN1CCC(=C(c2ccc(F)cc2)c2ccc(F)cc2)CC1  remaining activity (0.5 µM): 99.9%
O=C(O)c1ccc2c(c1)nc(Nc1ccc(F)c(Cl)c1)c1ccncc12  remaining activity (radiometric; 1 µM): 0%
COc1cc(Nc2cnc(C#N)c(O[C@H](C)CN(C)C)n2)ncc1-c1cnn(C)c1  remaining activity (radiometric; 10 µM): 79%
COc1cccc(Nc2nc3cc(C(=O)O)ccc3c3cnccc23)c1  remaining activity (radiometric; 1 µM): 2%
COc1ccc(C(=O)Nc2sc3c(c2C(N)=O)CCCC3)cc1OC  remaining activity (0.5 µM): 97.4%
O=C(O)c1ccc2c(c1)nc(Nc1ccccc1Cl)c1ncncc12  remaining activity (radiometric; 1 µM): 11%
Nc1nc(NC2CCCCC2)sc1C(=O)c1ccccc1  remaining activity (10 µM): 25%
O=C(Nc1cnn(-c2csc(C(=O)NC3COC3)c2)c1)Nc1ccccc1Cl  remaining activity (5 µM): 86%
CC(C)(C)c1nc(-c2cccc(NS(=O)(=O)c3c(F)cccc3F)c2F)c(-c2ccnc(N)n2)s1  remaining activity (radiometric; 1 µM): 90%
COc1cccc(CCNc2nc3cc(C(=O)O)ccc3c3cnccc23)c1  remaining activity (radiometric; 1 µM): 12%
Nc1nc(Nc2ccccc2)sc1C(=O)c1c(F)cccc1F  remaining activity (10 µM): 10%
